Bioassay records as filed in PubChem.
PPC-1+TRAIL kill: compounds killing PPC-1 cancer cells with TRAIL present, primary screen, TRAIL potentiator project, ATPLite luminescence, uHTS. PPC-1 cells + TRAIL, ATPLite viability luminescence. cell killing (% activity), % at 4 µM or 5 µM. 220,000 compounds, 0.41% hits. AID 1443, 2008;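 active = cell killing above 50% in the first pass at 4 µM, then a duplicate retest at 5 µM averaging 50% or more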;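 also: plate controls were cells with TRAIL plus DMSO for no effect and medium-only wells lacking cells for full effect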
FLuc inhib CS: firefly luciferase enzyme inhibitors, primary screen, artefact control for luciferase-based inhibitor screens, biochemical, luminescence, ATPLite. Luciferin 4-monooxygenase (Photinus pyralis), P08659. 10 min. inhibition, % at 10 µM. 200,000 compounds, 1.5% hits. AID 1006, 2008;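 active = inhibition above about 50% when tested at 10 µM, limit read from the data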
Target sequence (P08659 whole entry, looked up): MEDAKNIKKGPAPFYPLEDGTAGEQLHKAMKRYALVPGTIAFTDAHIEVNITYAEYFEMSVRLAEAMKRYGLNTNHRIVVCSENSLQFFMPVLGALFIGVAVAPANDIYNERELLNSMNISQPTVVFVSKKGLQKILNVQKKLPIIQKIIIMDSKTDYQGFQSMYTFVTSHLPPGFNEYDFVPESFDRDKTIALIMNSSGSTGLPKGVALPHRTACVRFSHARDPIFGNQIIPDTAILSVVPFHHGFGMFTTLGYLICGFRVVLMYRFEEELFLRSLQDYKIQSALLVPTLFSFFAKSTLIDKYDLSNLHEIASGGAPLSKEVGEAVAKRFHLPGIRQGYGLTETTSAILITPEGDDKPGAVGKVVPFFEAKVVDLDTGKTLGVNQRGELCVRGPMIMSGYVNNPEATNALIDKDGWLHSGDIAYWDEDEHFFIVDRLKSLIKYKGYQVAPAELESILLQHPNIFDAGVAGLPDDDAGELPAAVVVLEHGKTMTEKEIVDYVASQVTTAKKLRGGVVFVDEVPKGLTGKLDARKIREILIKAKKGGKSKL
FLuc stim CS: FLuc activators, initial screening, artefact control for FLuc-dependent activation tests, biochemical, ATPlite luminescence | ATPlite luciferase biochemical, 10 min; 0 = ATP-free wells, 1 = DMSO control | activation factor at 10 µM | 200,000 tested, under 10 active | AID 1027, 2008;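 active = luciferase activation factor, scaled between plate controls, of at least 2 with compound at 10 µM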
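assay system = Luciferase/luciferin detection reagent, cell-free biochemical luciferase assay | also added = ATP substrate | times = 10 min post-reagent at room temperature | measured by = luminescence from luciferase reaction | measure = luciferase activation, seen as luminescence increase over controls | benchmarks = low control with PBS replacing ATP, high control enzyme plus ATP without compound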
APP 5'UTR act: activators of APP 5'UTR luciferase reporter, primary screen, SH-SY5Y cells. activation, % at 2 µM. SH-SY5Y APP 5'UTR luciferase reporter, luminescence; zero percent = DMSO vehicle wells. 190,000 compounds, 1% hits. AID 1276, 2008;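 active = activation above a set limit, based on mean plus 3 SD of controls, cut at about 140% in these data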
NF-kB neuron act: activators of NF-kB expression in neurons, primary screen, cell-based, HTS. human neuronal cells, NF-kB reporter expression; active compounds read high. fold change at 12.5 µM. 190,000 compounds, 1.6% hits. AID 1239, 2008; in the data active = fold change above about 3.3
TRAIL sens C8: viability loss with TRAIL in NB7+C8 cells, primary screen, TRAIL sensitizer project, cell-based, ATPlite luminescence; 360,000 compounds, 1% hits; inhibition (viability loss, TRAIL sensitization), % at 10 µM;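 active = compounds causing at least 50% loss of cell viability in the single-dose screen, relative to plate controls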
Active calls of the source: *. Most compounds without a hit are left out; they make up all but 2.2% or so of the library.

Cc1ccc(Nc2nc3ccccc3s2)c(C)c1 was read as PPC-1+TRAIL kill 37, FLuc inhib CS 66*, FLuc stim CS 0.3, APP 5'UTR act 168*, NF-kB neuron act 6.4* and TRAIL sens C8 55*.
Screening COn1c(SCc2cccc(Cl)c2)nc2ccccc2c1=O returned PPC-1+TRAIL kill 11, FLuc inhib CS -6, FLuc stim CS 1.1, APP 5'UTR act -3, NF-kB neuron act 0.86 and TRAIL sens C8 56*.
For CC(C)c1ccc(NC(=O)Nc2nc(C(N)C3CCCCC3)cs2)cc1 (stereo not given) the results were TRAIL sens C8 88*.
`O=C(Nc1ccc2nc3n(c(=O)c2c1)CCCCC3)c1c(F)ccc([N+](=O)[O-])c1F` gave TRAIL sens C8 68*.
Screening O=C1/C(=C/c2ccccc2)CN(C(=O)CCN2CCOCC2)C/C1=C\c1ccccc1 returned TRAIL sens C8 56*.
O=C(N/N=C/c1ccc(-c2cccc(C(F)(F)F)c2)o1)c1cccc(F)c1 was read as PPC-1+TRAIL kill -12, FLuc inhib CS -3, FLuc stim CS 1, APP 5'UTR act 7, NF-kB neuron act 0.87 and TRAIL sens C8 73*.
Screening c1cncc(CN=C2Nc3ccccc3CS2)c1 returned PPC-1+TRAIL kill 7, FLuc inhib CS 1, FLuc stim CS 1, APP 5'UTR act -14, NF-kB neuron act 1.3 and TRAIL sens C8 -9.
Screening N#Cc1ncc(-c2ccc3c(c2)OCCOCCOCCOCCOCCO3)nc1C#N returned PPC-1+TRAIL kill 14, FLuc inhib CS -2, FLuc stim CS 1, APP 5'UTR act -21, NF-kB neuron act 6.7* and TRAIL sens C8 -7.
`COc1ccc(CN2C(=O)C(CC(=O)NC3CCCC3)CC(C(=O)N3CCOCC3)=C2C)cc1` (stereo not given) gave TRAIL sens C8 -5.
`Cc1cccc(C)c1NC(=O)C1(C)CSCC(=O)N1CCc1c[nH]c2ccccc12` (stereo not given) gave TRAIL sens C8 -6.
Screening CC(C)CNc1ncnc2c1ncn2[C@H]1CN(C2CCCC2)C[C@@H](CO)O1 returned TRAIL sens C8 5.
For C[C@H](c1ccccc1)N1C[C@H](COCc2ccccc2)Oc2cc(N3CCC[C@H]3C(N)=O)ccc2S1(=O)=O the results were TRAIL sens C8 -8.
Cc1cc(C)n(-c2ccc(C(=O)Nc3nc4ccccc4s3)cc2)n1 was read as PPC-1+TRAIL kill -7, FLuc inhib CS 6, FLuc stim CS 0.9, APP 5'UTR act 109, NF-kB neuron act 3.9* and TRAIL sens C8 21.
O=C1/C(=C\c2ccccc2)CCc2c1[nH]c1ccccc21 was read as PPC-1+TRAIL kill -11, FLuc inhib CS 10, FLuc stim CS 0.9, APP 5'UTR act 162*, NF-kB neuron act 4.7* and TRAIL sens C8 13.
For CSCCNC(=O)c1ccc(C(C)(C)C)cc1 the results were PPC-1+TRAIL kill 41, FLuc inhib CS 74*, FLuc stim CS 0.3, APP 5'UTR act -5, NF-kB neuron act 5.4* and TRAIL sens C8 20.
Screening CCOc1ccc2nc(NC(=O)CN3CCN(CC)CC3)sc2c1 returned TRAIL sens C8 -4.
`CCOC(=O)c1sc(NC(=O)c2cccc(S(=O)(=O)N3CCc4ccccc43)c2)c(C#N)c1C` gave PPC-1+TRAIL kill 18 and TRAIL sens C8 46*.
c1ccc(SCc2cc(-c3ccccc3)no2)cc1 was read as PPC-1+TRAIL kill -3, FLuc inhib CS 4, FLuc stim CS 1, APP 5'UTR act 116, NF-kB neuron act 2.1 and TRAIL sens C8 -5.
For COc1cc(OC)cc(C2=Cc3ccc(OC)cc3C(CC(C)=O)N2c2ccc(C#CCCO)cc2)c1 (stereo not given) the results were TRAIL sens C8 -5.
Screening Oc1ccccc1CNc1cnc2ccccc2c1 returned PPC-1+TRAIL kill 24, FLuc inhib CS 4, FLuc stim CS 1, APP 5'UTR act 71, NF-kB neuron act 3.6* and TRAIL sens C8 18.
`c1ccc(-c2ncc3c(ccc4ccccc43)n2)cc1` gave PPC-1+TRAIL kill 78*, FLuc inhib CS 89*, FLuc stim CS 0.1, APP 5'UTR act 113, NF-kB neuron act 1.2 and TRAIL sens C8 84*.
`CC(C)(C)OC(=O)N(CC1CCNCC1)C(=O)c1[nH]c(C(F)(F)F)nc1-c1ccccc1` gave TRAIL sens C8 -9.
Screening Cn1c(-c2ccc(Br)o2)nc2ccccc21 returned PPC-1+TRAIL kill 10, FLuc inhib CS 83*, FLuc stim CS 0.2, APP 5'UTR act 135, NF-kB neuron act 4.5* and TRAIL sens C8 52*.
Screening O=C(N/N=C1\CCc2ccccc21)c1ccc(O)cc1 returned PPC-1+TRAIL kill 33, FLuc inhib CS 66*, FLuc stim CS 0.3, APP 5'UTR act 138*, NF-kB neuron act 3.3 and TRAIL sens C8 33.
Screening Nc1ccccc1Nc1cc(-c2ccccc2)nn1-c1ccccc1 returned PPC-1+TRAIL kill 17, FLuc inhib CS 0, FLuc stim CS 1, APP 5'UTR act -3, NF-kB neuron act 1.2 and TRAIL sens C8 -4.
Screening Cc1nc2ccc3nc(NC(=O)c4ccc5c(c4)OCCO5)sc3c2s1 returned PPC-1+TRAIL kill -5, FLuc inhib CS 10, FLuc stim CS 0.9, APP 5'UTR act 0, NF-kB neuron act 1.7 and TRAIL sens C8 -2.
`Cc1ccc(NC(=O)/C=C/c2ccc3c(c2)OCO3)nc1` gave PPC-1+TRAIL kill 34, FLuc inhib CS 43, FLuc stim CS 0.6, APP 5'UTR act 152*, NF-kB neuron act 0.97 and TRAIL sens C8 41.
Screening O=C(Nc1cccc(C(F)(F)F)c1)c1ccc2sc([C@H]3C[C@H](O)[C@@H](CO)O3)nc2c1 returned TRAIL sens C8 23.
Screening O=C(Nc1ccc(Cl)c(Cl)c1)c1ccc(Cl)c(Cl)c1 returned PPC-1+TRAIL kill 2 and TRAIL sens C8 -1.
`COC(=O)C1=C(C)N(Cc2ccc(OC)cc2)C(=O)C1` gave PPC-1+TRAIL kill 11, FLuc inhib CS -6, FLuc stim CS 1.1, NF-kB neuron act 1.1 and TRAIL sens C8 -9.
